Tests used:
NCI-H1975 = experiment: Antiproliferative activity against human NCI-H1975 cells after 72 hrs by MTT assay; assay type: functional, cell-based; settings: NCI-H1975, 72 h
How it was run: (§1)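 MTT assay; cells grown as monolayers in DMEM or RPMI1640 with 10% FBS at 37 °C, 5% CO2 for 24 h, then compound added for 72 h. MTT at 5 μg/mL for 4 h at 37 °C, formazan dissolved in DMSO, absorbance read at 492 nm with 630 nm reference. Each compound tested three times per line; IC50 from averaged determinations.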

A549 = experiment: Antiproliferative activity against human A549 cells after 72 hrs by MTT assay; assay type: functional, cell-based; settings: A549, 72 h; how it was run: as §1
[1] = biological target: Epidermal growth factor receptor (Homo sapiens, UniProt P00533, L858R/T790M); experiment: Inhibition of EGFR T790M/L858R double mutant (unknown origin) using substrate-biotin by ELISA-based mobility shift assay
[2] = biological target: Epidermal growth factor receptor (Homo sapiens, UniProt P00533); experiment: Inhibition of wild-type EGFR (unknown origin) using substrate-biotin by ELISA-based mobility shift assay
Homo sapiens = species: Homo sapiens; experiment: Selectivity ratio of IC50 for wild-type EGFR (unknown origin) to IC50 for EGFR T790M/L858R double mutant (unknown origin)
HepG2 = experiment: Antiproliferative activity against human HepG2 cells after 72 hrs by MTT assay; assay type: functional, cell-based; settings: HepG2, 72 h
How it was run: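 MTT assay; cells grown as monolayers in DMEM or RPMI1640 with 10% FBS at 37 °C, 5% CO2 for 24 h, then compound added for 72 h. Each compound tested three times per line; IC50 from averaged determinations.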

Sequence of Epidermal growth factor receptor (Homo sapiens, UniProt P00533, L858R/T790M) (P00533 25-1210 T790M/L858R limits assumed): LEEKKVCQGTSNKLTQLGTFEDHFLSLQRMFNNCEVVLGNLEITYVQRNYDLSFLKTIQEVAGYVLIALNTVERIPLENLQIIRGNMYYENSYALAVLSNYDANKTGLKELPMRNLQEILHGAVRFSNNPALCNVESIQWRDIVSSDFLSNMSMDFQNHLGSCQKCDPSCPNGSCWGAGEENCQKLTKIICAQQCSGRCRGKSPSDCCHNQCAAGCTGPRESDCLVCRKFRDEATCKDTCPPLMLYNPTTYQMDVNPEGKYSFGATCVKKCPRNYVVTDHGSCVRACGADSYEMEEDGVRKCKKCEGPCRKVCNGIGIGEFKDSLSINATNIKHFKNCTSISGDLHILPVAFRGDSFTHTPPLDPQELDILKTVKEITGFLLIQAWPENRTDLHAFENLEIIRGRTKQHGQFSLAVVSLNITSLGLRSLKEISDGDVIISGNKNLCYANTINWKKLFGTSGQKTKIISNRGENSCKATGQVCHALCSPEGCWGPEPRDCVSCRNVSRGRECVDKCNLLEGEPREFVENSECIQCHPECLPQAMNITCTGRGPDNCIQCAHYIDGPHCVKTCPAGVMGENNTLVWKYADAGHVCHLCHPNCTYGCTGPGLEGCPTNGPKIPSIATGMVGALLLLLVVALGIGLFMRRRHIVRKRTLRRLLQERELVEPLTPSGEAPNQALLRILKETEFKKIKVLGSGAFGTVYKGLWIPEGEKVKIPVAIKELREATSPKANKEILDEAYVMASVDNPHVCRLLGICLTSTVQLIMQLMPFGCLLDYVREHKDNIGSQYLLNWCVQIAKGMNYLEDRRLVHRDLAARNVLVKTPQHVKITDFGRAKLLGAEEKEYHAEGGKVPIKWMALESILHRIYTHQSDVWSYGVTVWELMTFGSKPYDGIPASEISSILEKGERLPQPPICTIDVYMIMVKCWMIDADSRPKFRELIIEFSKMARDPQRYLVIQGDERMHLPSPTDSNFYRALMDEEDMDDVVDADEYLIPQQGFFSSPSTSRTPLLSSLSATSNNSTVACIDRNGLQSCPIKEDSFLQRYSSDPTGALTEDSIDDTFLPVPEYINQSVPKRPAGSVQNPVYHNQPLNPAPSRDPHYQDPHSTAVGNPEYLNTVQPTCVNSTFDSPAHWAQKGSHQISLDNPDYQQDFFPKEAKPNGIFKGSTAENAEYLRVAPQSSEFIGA
Sequence of Epidermal growth factor receptor (Homo sapiens, UniProt P00533) (P00533 whole entry): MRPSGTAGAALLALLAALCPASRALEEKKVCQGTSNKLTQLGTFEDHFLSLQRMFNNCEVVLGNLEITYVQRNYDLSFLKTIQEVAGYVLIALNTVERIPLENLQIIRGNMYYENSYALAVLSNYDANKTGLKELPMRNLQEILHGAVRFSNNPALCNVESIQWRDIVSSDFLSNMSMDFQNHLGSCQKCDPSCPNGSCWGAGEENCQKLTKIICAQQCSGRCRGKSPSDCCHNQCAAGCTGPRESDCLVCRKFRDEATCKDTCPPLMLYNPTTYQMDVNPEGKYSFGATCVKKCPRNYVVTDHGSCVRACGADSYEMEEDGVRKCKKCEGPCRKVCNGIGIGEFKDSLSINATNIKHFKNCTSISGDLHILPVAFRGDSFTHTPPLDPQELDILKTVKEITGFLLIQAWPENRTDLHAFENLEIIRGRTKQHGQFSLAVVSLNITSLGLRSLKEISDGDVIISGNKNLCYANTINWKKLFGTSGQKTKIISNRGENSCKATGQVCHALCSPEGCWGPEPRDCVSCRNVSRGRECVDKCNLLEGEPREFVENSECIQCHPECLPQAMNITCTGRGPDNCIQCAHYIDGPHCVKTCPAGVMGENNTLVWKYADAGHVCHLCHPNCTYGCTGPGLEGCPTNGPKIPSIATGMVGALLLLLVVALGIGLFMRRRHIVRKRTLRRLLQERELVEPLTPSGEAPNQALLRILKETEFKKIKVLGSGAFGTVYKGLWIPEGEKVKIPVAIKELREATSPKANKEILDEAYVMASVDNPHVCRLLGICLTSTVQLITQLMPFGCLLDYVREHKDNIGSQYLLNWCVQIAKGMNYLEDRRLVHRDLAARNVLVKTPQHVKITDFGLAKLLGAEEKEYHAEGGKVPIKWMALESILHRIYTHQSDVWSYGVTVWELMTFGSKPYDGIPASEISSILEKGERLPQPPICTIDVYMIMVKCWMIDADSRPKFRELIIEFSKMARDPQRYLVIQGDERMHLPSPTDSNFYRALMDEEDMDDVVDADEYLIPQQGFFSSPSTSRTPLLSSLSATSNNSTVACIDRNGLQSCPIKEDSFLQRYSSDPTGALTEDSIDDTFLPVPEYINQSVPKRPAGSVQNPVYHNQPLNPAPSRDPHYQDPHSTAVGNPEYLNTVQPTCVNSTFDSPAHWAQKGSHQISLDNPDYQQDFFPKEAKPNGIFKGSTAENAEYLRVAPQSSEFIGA

Row | SMILES | IC50 (NCI-H1975) | IC50 (A549) | IC50 [1] | IC50 [2] | Ratio IC50 (Homo sapiens) | IC50 (HepG2)
1 | CC/C=C\C(=O)Nc1cc(Nc2nccc(-c3cn(C)c4ccccc34)n2)c(OC)cc1N(C)CCN(C)C | 3860 nM | 1530 nM | 177 nM | 1280 nM | 7.2 | 6670 nM
2 | COc1cc(N(C)CCN(C)C)c(NC(=O)/C=C\C(C)C)cc1Nc1nc(C)cc(-c2cn(C)c3ccccc23)n1 | 1230 nM | 1070 nM | 38 nM | > 2000 nM | – | 3550 nM
3 | CCC/C=C\C(=O)Nc1cc(Nc2nc(C)cc(-c3cn(C)c4ccc(F)cc34)n2)c(OC)cc1N(C)CCN(C)C | 12200 nM | 13300 nM | 923 nM | > 2000 nM | – | 12100 nM
4 | CCC/C=C\C(=O)Nc1cc(Nc2nccc(-c3cn(C)c4ccc(F)cc34)n2)c(OC)cc1N(C)CCN(C)C | 2730 nM | 1030 nM | 7.5 nM | 12 nM | 1.6 | 3400 nM
5 | CC/C=C\C(=O)Nc1cc(Nc2nc(C)cc(-c3cn(C)c4ccc(F)cc34)n2)c(OC)cc1N(C)CCN(C)C | 10400 nM | 9150 nM | 998 nM | > 2000 nM | – | 11000 nM
6 | COc1cc(N(C)CCN(C)C)c(NC(=O)/C=C\C(C)C)cc1Nc1ncc(C#N)c(-c2cn(C)c3ccccc23)n1 | 1110 nM | 1100 nM | 219 nM | 985 nM | 4.5 | 1810 nM
7 | COc1cc(N(C)CCN(C)C)c(NC(=O)/C=C\C(C)C)cc1Nc1nccc(-c2cn(C)c3ccc(F)cc23)n1 | 7360 nM | 6140 nM | > 2000 nM | 977 nM | – | 3920 nM
8 | CCC/C=C\C(=O)Nc1cc(Nc2ncc(C#N)c(-c3cn(C)c4ccccc34)n2)c(OC)cc1N(C)CCN(C)C | 823 nM | 166 nM | 37 nM | 377 nM | 10.2 | 1680 nM
9 | CCC/C=C\C(=O)Nc1cc(Nc2ncc(C#N)c(-c3cn(C)c4ccc(F)cc34)n2)c(OC)cc1N(C)CCN(C)C | 2420 nM | 741 nM | 201 nM | 1060 nM | 5.3 | 2010 nM
10 | C=CC(=O)Nc1cc(Nc2nccc(-c3cn(C)c4ccc(F)cc34)n2)c(OC)cc1N(C)CCN(C)C | 254 nM | 329 nM | 0.07 nM | 8.7 nM | 124 | 429 nM
11 | C=CC(=O)Nc1cc(Nc2nc(C)cc(-c3cn(C)c4ccccc34)n2)c(OC)cc1N(C)CCN(C)C | 4810 nM | 2910 nM | 93 nM | 1340 nM | 14.5 | 12600 nM
12 | C=C(Cl)C(=O)Nc1cc(Nc2nccc(-c3cn(C)c4ccccc34)n2)c(OC)cc1N(C)CCN(C)C | 1290 nM | 7520 nM | 33 nM | 257 nM | 7.8 | 1390 nM
13 | C=C(Cl)C(=O)Nc1cc(Nc2ncc(C#N)c(-c3cn(C)c4ccccc34)n2)c(OC)cc1N(C)CCN(C)C | 1620 nM | 133 nM | 20 nM | 137 nM | 6.9 | 115 nM
14 | COc1cc(N(C)CCN(C)C)c(NC(=O)C=C(C)C)cc1Nc1nccc(-c2cn(C)c3ccccc23)n1 | 5610 nM | 4100 nM | 209 nM | 1280 nM | 6.1 | 5660 nM
15 | C=C(F)C(=O)Nc1cc(Nc2nccc(-c3cn(C)c4ccccc34)n2)c(OC)cc1N(C)CCN(C)C | 4230 nM | 2460 nM | 6 nM | 65 nM | 10.8 | 3790 nM
16 | C=CC(=O)Nc1cc(Nc2nccc(-c3cn(C)c4ccccc34)n2)c(OC)cc1N(C)CCN(C)C [OSIMERTINIB] | […] | 615 nM | – | – | – | –
17 | C=C(Cl)C(=O)Nc1cc(Nc2nc(C)cc(-c3cn(C)c4ccccc34)n2)c(OC)cc1N(C)CCN(C)C | 2230 nM | 1730 nM | 10 nM | 83 nM | 8.3 | 3640 nM
18 | CC/C=C\C(=O)Nc1cc(Nc2ncc(C#N)c(-c3cn(C)c4ccccc34)n2)c(OC)cc1N(C)CCN(C)C | 1150 nM | 162 nM | 16 nM | 387 nM | 24.2 | 1360 nM
19 | COc1cc(N(C)CCN(C)C)c(NC(=O)C(Cl)=C(Cl)Cl)cc1Nc1nccc(-c2cn(C)c3ccccc23)n1 | > 50000 nM | > 50000 nM | > 2000 nM | > 2000 nM | – | > 50000 nM
20 | CCC/C=C\C(=O)Nc1cc(Nc2nccc(-c3cn(C)c4ccccc34)n2)c(OC)cc1N(C)CCN(C)C | 1220 nM | 808 nM | 203 nM | 1500 nM | 7.4 | 431 nM
21 | C/C=C\C(=O)Nc1cc(Nc2nccc(-c3cn(C)c4ccccc34)n2)c(OC)cc1N(C)CCN(C)C | 4540 nM | 660 nM | 52 nM | 395 nM | 7.6 | 6930 nM
22 | C=CC(=O)Nc1cc(Nc2nc(C)cc(-c3cn(C)c4ccc(F)cc34)n2)c(OC)cc1N(C)CCN(C)C | 3830 nM | 1490 nM | 591 nM | 1090 nM | 1.9 | 4280 nM
23 | CC/C=C\C(=O)Nc1cc(Nc2nc(C)cc(-c3cn(C)c4ccccc34)n2)c(OC)cc1N(C)CCN(C)C | 1990 nM | 1080 nM | 18 nM | 1260 nM | 69.7 | 2050 nM
24 | CC/C=C\C(=O)Nc1cc(Nc2ncc(C#N)c(-c3cn(C)c4ccc(F)cc34)n2)c(OC)cc1N(C)CCN(C)C | 10200 nM | 4720 nM | > 2000 nM | > 2000 nM | – | 5880 nM
25 | COc1cc(N(C)CCN(C)C)c(NC(=O)/C=C\C(C)C)cc1Nc1nccc(-c2cn(C)c3ccccc23)n1 | 1820 nM | 612 nM | 397 nM | > 2000 nM | – | 4390 nM
26 | C=CC(=O)Nc1cc(Nc2ncc(C#N)c(-c3cn(C)c4ccccc34)n2)c(OC)cc1N(C)CCN(C)C | 1190 nM | 308 nM | 25 nM | 311 nM | 12.4 | 768 nM
27 | COc1cc(N(C)CCN(C)C)c(NC(=O)/C=C\C(C)C)cc1Nc1nc(C)cc(-c2cn(C)c3ccc(F)cc23)n1 | 8520 nM | 9080 nM | 892 nM | > 2000 nM | – | 14000 nM
28 | C=CC(=O)Nc1cc(Nc2ncc(C#N)c(-c3cn(C)c4ccc(F)cc34)n2)c(OC)cc1N(C)CCN(C)C | 11400 nM | 9700 nM | > 2000 nM | > 2000 nM | – | 17500 nM
29 | CC/C=C\C(=O)Nc1cc(Nc2nccc(-c3cn(C)c4ccc(F)cc34)n2)c(OC)cc1N(C)CCN(C)C | 2600 nM | 3600 nM | 388 nM | 684 nM | 1.8 | 5280 nM
30 | COc1cc(N(C)CCN(C)C)c(NC(=O)/C=C\C(C)C)cc1Nc1ncc(C#N)c(-c2cn(C)c3ccc(F)cc23)n1 | 1130 nM | 185 nM | 360 nM | 415 nM | 1.2 | 2840 nM
